Source: ChEMBL document CHEMBL1649247, “Fluoroquinolone resistance in Mycobacterium tuberculosis and mutations in gyrA and gyrB” (2009)
≈ marks a conversion by molar mass, not a printed value. Calls of active or inactive are those of the source. The calls are words filed in the database; no cut-off is given here.

Legend:
[1] = system: Mycobacterium tuberculosis; test: Antimycobacterial activity against Mycobacterium tuberculosis 08-0762 by resazurin microtiter assay; assay type: functional
Outline: (§1)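 Isolates taken from fresh Löwenstein-Jensen subcultures grown at 37°C for at most 4 weeks. Drug stocks 1 mg/ml in 0.1 N NaOH, filter sterilized, stored at −20°C less than 2 months. MIC read by resazurin microtiter assay following a previously described protocol.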

[2] = system: Mycobacterium tuberculosis; test: Antimycobacterial activity against Mycobacterium tuberculosis 08-0789 assessed as microbial susceptibility by agar proportion method; assay type: functional, organism-based
Outline: (§2)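 Clinical isolates freshly subcultured on Löwenstein-Jensen medium, held at 37°C no longer than 4 weeks. Fluoroquinolone stocks 1 mg/ml in 0.1 N NaOH, filter sterilized, kept at −20°C under 2 months. Standard proportion method on 7H11 agar; breakpoints 2 mg/liter ofloxacin, 0.5 mg/liter moxifloxacin and gatifloxacin; scored susceptible or resistant.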

[3] = system: Mycobacterium tuberculosis; test: Antimycobacterial activity against Mycobacterium tuberculosis 08-0774 by resazurin microtiter assay; assay type: functional; outline: as §1
[4] = system: Mycobacterium tuberculosis; test: Antimycobacterial activity against Mycobacterium tuberculosis 08-0781 assessed as microbial susceptibility by agar proportion method; assay type: functional, organism-based; outline: as §2
[5] = system: Mycobacterium tuberculosis; test: Antimycobacterial activity against Mycobacterium tuberculosis 08-0764 assessed as microbial susceptibility by agar proportion method; assay type: functional, organism-based; outline: as §2
[6] = system: Mycobacterium tuberculosis; test: Antimycobacterial activity against Mycobacterium tuberculosis 08-0774 assessed as microbial susceptibility by agar proportion method; assay type: functional, organism-based; outline: as §2
[7] = system: Mycobacterium tuberculosis; test: Antimycobacterial activity against Mycobacterium tuberculosis 08-0782 assessed as microbial susceptibility by agar proportion method; assay type: functional, organism-based; outline: as §2
[8] = system: Mycobacterium tuberculosis; test: Antimycobacterial activity against Mycobacterium tuberculosis 08-0762 assessed as microbial susceptibility by agar proportion method; assay type: functional, organism-based; outline: as §2
[9] = system: Mycobacterium tuberculosis; test: Antimycobacterial activity against Mycobacterium tuberculosis 08-0789 by resazurin microtiter assay; assay type: functional; outline: as §1
[10] = system: Mycobacterium tuberculosis; test: Antimycobacterial activity against Mycobacterium tuberculosis 08-0782 by resazurin microtiter assay; assay type: functional; outline: as §1
[11] = system: Mycobacterium tuberculosis; test: Antimycobacterial activity against Mycobacterium tuberculosis 08-0764 by resazurin microtiter assay; assay type: functional; outline: as §1
[12] = system: Mycobacterium tuberculosis; test: Antimycobacterial activity against Mycobacterium tuberculosis 08-0781 by resazurin microtiter assay; assay type: functional; outline: as §1

`COc1c(N2CCNC(C)C2)c(F)cc2c(=O)c(C(=O)O)cn(C3CC3)c12` (stereo unspecified) [GATIFLOXACIN] was tested, and the MIC [1] was no more than 0.062 µg/mL, the Activity [2] was “Active” and the MIC [3] was no more than 0.062 µg/mL. The Activity [4] was “Active”, the Activity [5] was “Active” and the Activity [6] was “Active”. The Activity [7] was “Active”, the Activity [8] was “Active” and the MIC [9] was no more than 0.062 µg/mL. The MIC [10] was 0.125 µg/mL (≈ 0.333 µM), the MIC [11] was no more than 0.062 µg/mL and the MIC [12] was no more than 0.062 µg/mL.

For `COc1c(N2C[C@@H]3CCCN[C@@H]3C2)c(F)cc2c(=O)c(C(=O)O)cn(C3CC3)c12` [MOXIFLOXACIN], the MIC [1] was no more than 0.125 µg/mL, the Activity [2] was “Active” and the MIC [3] was no more than 0.125 µg/mL. For the same molecule, the Activity [4] was “Active”, the Activity [5] was “Active” and the Activity [6] was “Active”. For the same molecule, the Activity [7] was “Active”, the Activity [8] was “Active” and the MIC [9] was no more than 0.125 µg/mL. The MIC [10] was no more than 0.125 µg/mL, the MIC [11] was no more than 0.125 µg/mL and the MIC [12] was no more than 0.125 µg/mL.

In the case of `CC1COc2c(N3CCN(C)CC3)c(F)cc3c(=O)c(C(=O)O)cn1c23` (stereo unspecified) [OFLOXACIN], the MIC [1] is reported as 0.5 µg/mL (≈ 1.38 µM), the Activity [2] is reported as “Active” and the MIC [3] is reported as no more than 0.25 µg/mL. The Activity [4] was “Active”, the Activity [5] was “Active” and the Activity [6] was “Active”. For the same molecule, the Activity [7] was “Active”, the Activity [8] was “Active” and the MIC [9] was 0.5 µg/mL (≈ 1.38 µM). It also gave an MIC [10] of 0.5 µg/mL (≈ 1.38 µM), an MIC [11] of 0.5 µg/mL (≈ 1.38 µM) and an MIC [12] of no more than 0.25 µg/mL.
